ChEMBL document CHEMBL1129388, “Structure-activity modifications of the HIV-1 inhibitors (+)-calanolide A and (-)-calanolide B” (J Med Chem, 1996)

What was measured:
CEM-SS [1] = test: Using the XTT assay for cell viability, effective concentration to protect human lymphoblastoid CEM-SS cells from the cytopathic effects of HIV-1 (RF strain) was determined; format: functional, cell-based
In short: (§1)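 Values reported as averages of quadruplicate determinations.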

CEM-SS [2] = test: Using the XTT assay for cell viability, inhibitory concentration to protect human lymphoblastoid CEM-SS cells from the cytopathic effects of HIV-1 (RF strain) was determined; format: functional, cell-based; in short: as §1
[3] = Ratio of inhibitory concentration to that of effective concentration for protection of CEM-SS cells from cytopathic effects of HIV-1 (RF strain); format: functional
In short: (§2)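 In vitro therapeutic index taken as IC50 divided by EC50.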

CEM-SS [4] = test: Using the XTT assay for cell viability, inhibitory concentration to protect human lymphoblastoid CEM-SS cells from the cytopathic effects of HIV-1 (RF strain) was determined; c - not measurable; format: functional, cell-based; in short: as §1
CEM-SS [5] = test: Using the XTT assay for cell viability, effective concentration to protect human lymphoblastoid CEM-SS cells from the cytopathic effects of HIV-1 (RF strain) was determined; c - not measurable; format: functional, cell-based; in short: as §1
CEM-SS [6] = test: Using the XTT assay for cell viability, effective concentration to protect human lymphoblastoid CEM-SS cells from the cytopathic effects of HIV-1 (RF strain) was determined; c - not measurabel; format: functional, cell-based; in short: as §1
CEM-SS [7] = test: Using the XTT assay for cell viability, inhibitory concentration to protect human lymphoblastoid CEM-SS cells from the cytopathic effects of HIV-1 (RF strain) was determined; c - not measurabel; format: functional, cell-based; in short: as §1
CEM-SS [8] = test: Ratio of inhibitory concentration to that of effective concentration for protection of CEM-SS cells from cytopathic effects of HIV-1 (RF strain); not measurable; format: functional, cell-based; in short: as §2
CEM-SS [9] = test: (§3) Using the XTT assay for cell viability, effective concentration to protect human lymphoblastoid CEM-SS cells from the cytopathic effects of HIV-1 (RF strain) was determined; d - Not independently evaluated; not stable under assay conditions; rapidl y converts to active compound 2 under assay conditions.; format: functional, cell-based
CEM-SS [10] = test: as §3, with “inhibitory” for “effective”, “rapid ly” for “rapidl y”; format: functional, cell-based

CCCc1cc(=O)oc2c3c(c4c(c12)OC(C)(C)CC4)O[C@@H](C)[C@H](C)[C@@H]3N
EC50 (CEM-SS [1]): 0.6 µM | IC50 (CEM-SS [2]): 5.8 µM | TI [3]: 10

CCCc1cc(=O)oc2c3c(c4c(c12)OC(C)(C)CC4)O[C@H](C)[C@@H](C)[C@@H]3O
EC50 (CEM-SS [1]): 0.2 µM | IC50 (CEM-SS [2]): 5.2 µM | TI [3]: 23

CCCc1cc(=O)oc2c3c(c4c(c12)OC(C)(C)C=C4)O[C@@H](C)[C@H](C)C3=O
EC50 (CEM-SS [1]): 0.4 µM | IC50 (CEM-SS [2]): 8.5 µM | TI [3]: 24

CCCc1cc(=O)oc2c3c(c4c(c12)OC(C)(C)C=C4)O[C@H](C)[C@@H](C)[C@@H]3O [CALANOLIDE A]
EC50 (CEM-SS [1]): 0.18 µM | IC50 (CEM-SS [2]): 7.3 µM | TI [3]: 40

CCCc1cc(=O)oc2c3c(c4c(c12)OC(C)(C)CC4)O[C@H](C)C(C)=C3
IC50 (CEM-SS [4]): Not measurable | EC50 (CEM-SS [5]): Not measurable

CCCc1cc(=O)oc2c3c(c4c(c12)OC(C)(C)C=C4)O[C@@H](C)[C@H](C)[C@@H]3N=[N+]=[N-]
EC50 (CEM-SS [1]): 1.6 µM | IC50 (CEM-SS [2]): 5.9 µM | TI [3]: 4

CCCc1cc(=O)oc2c3c(c4c(c12)OC(C)(C)C=C4)O[C@H](C)[C@@H](C)C3=O
EC50 (CEM-SS [1]): 0.15 µM | IC50 (CEM-SS [2]): 9.3 µM | TI [3]: 62

CCCc1cc(=O)oc2c3c(c4c(c12)OC(C)(C)C=C4)O[C@@H](C)[C@H](C)[C@H]3O [(-)-CALANOLIDE A]
EC50 (CEM-SS [6]): Not measurable | IC50 (CEM-SS [7]): Not measurable

CCCc1cc(=O)oc2c3c(c4c(c12)OC(C)(C)C=C4)O[C@@H](C)[C@H](C)[C@@H]3S
EC50 (CEM-SS [1]): 8.4 µM | IC50 (CEM-SS [2]): > 150 µM | TI (CEM-SS [8]): Not measurable

CCCc1cc(=O)oc2c3c(c4c(c12)OC(C)(C)CC4)O[C@@H](C)[C@H](C)[C@@H]3O [7,8-DIHYDROCALANOLIDE B]
EC50 (CEM-SS [1]): 0.2 µM | IC50 (CEM-SS [2]): 8.2 µM | TI [3]: 41

CCCc1cc(=O)oc2c3c(c4c(c12)OC(C)(C)C=C4)O[C@@H](C)[C@H](C)[C@@H]3O [COSTATOLIDE]
EC50 (CEM-SS [1]): 0.2 µM | IC50 (CEM-SS [2]): 5.9 µM | TI [3]: 31

CCCc1cc(=O)oc2c3c(c4c(c12)OC(C)(C)CC4)O[C@@H](C)[C@H](C)C3=O
EC50 (CEM-SS [1]): 0.37 µM | IC50 (CEM-SS [2]): 7.9 µM | TI [3]: 21

CCCc1cc(=O)oc2c3c(c4c(c12)OC(C)(C)C=C4)O[C@@H](C)[C@H](C)[C@@H]3F
EC50 (CEM-SS [9]): Not independently evaluated | IC50 (CEM-SS [10]): Not independently evaluated
